Laboratory results as given in ChEMBL document CHEMBL3616442, “Unconventional Knoevenagel-type indoles: Synthesis and cell-based studies for the identification of pro-apoptotic agents” (Eur J Med Chem, 2015).

Columns and labels:
MDA-MB-231 = assay: Growth inhibition of human MDA-MB-231 cells after 48 hrs by sulforhodamine B assay; assay type: functional; settings: MDA-MB-231, 48 h
In short: (§1)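 NCI 60-cell-line screen. Compounds tested at five 10-fold dilutions from 10^-4 to 10^-8 M. Cells exposed for the last 48 h of a 72 h incubation, growth estimated by sulforhodamine B protein assay. GI50 is the concentration giving 50% growth inhibition. Values beyond the tested range are expressed as greater or lesser than the extreme concentration.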

IGROV-1 = assay: Growth inhibition of human IGROV1 cells after 48 hrs by sulforhodamine B assay; assay type: functional; settings: IGROV-1, 48 h; in short: as §1
CCRF-CEM [1] = assay: Growth inhibition of human CCRF-CEM cells after 48 hrs by sulforhodamine B assay; assay type: functional; in short: as §1
MDA-MB-435 = assay: Growth inhibition of human MDA-MB-435 cells after 48 hrs by sulforhodamine B assay; assay type: functional; settings: MDA-MB-435, 48 h; in short: as §1
SK-OV-3 = assay: Growth inhibition of human SKOV3 cells after 48 hrs by sulforhodamine B assay; assay type: functional; settings: SK-OV-3, 48 h
NCI-H522 = assay: Growth inhibition of human NCI-H522 cells after 48 hrs by sulforhodamine B assay; assay type: functional; settings: NCI-H522, 48 h; in short: as §1
786-0 = assay: Growth inhibition of human 786-0 cells after 48 hrs by sulforhodamine B assay; assay type: functional; settings: 786-0, 48 h; in short: as §1
[2] = Growth inhibition of human SF295 cells after 48 hrs by sulforhodamine B assay; assay type: functional; settings: SF-295, 48 h
[3] = Growth inhibition of human COLO205 cells after 48 hrs by sulforhodamine B assay; assay type: functional; settings: COLO 205, 48 h; in short: as §1
HOP-62 = assay: Growth inhibition of human HOP62 cells after 48 hrs by sulforhodamine B assay; assay type: functional; settings: HOP-62, 48 h; in short: as §1
CAKI-1 = assay: Growth inhibition of human CAKI-1 cells after 48 hrs by sulforhodamine B assay; assay type: functional; settings: CAKI-1, 48 h; in short: as §1
SF-268 = assay: Growth inhibition of human SF268 cells after 48 hrs by sulforhodamine B assay; assay type: functional; settings: SF-268, 48 h
SN12C = assay: Growth inhibition of human SN12C cells after 48 hrs by sulforhodamine B assay; assay type: functional
PC-3 = assay: Growth inhibition of human PC3 cells after 48 hrs by sulforhodamine B assay; assay type: functional; settings: PC-3, 48 h
[4] = Growth inhibition of human RPMI8226 cells after 48 hrs by sulforhodamine B assay; assay type: functional; settings: RPMI-8226, 48 h
T47D = assay: Growth inhibition of human T47D cells after 48 hrs by sulforhodamine B assay; assay type: functional
M14 = assay: Growth inhibition of human M14 cells after 48 hrs by sulforhodamine B assay; assay type: functional; settings: M14, 48 h; in short: as §1
SR = assay: Growth inhibition of human SR cells after 48 hrs by sulforhodamine B assay; assay type: functional
K562 [5] = assay: Induction of apoptosis in human K562 cells by propidium iodide staining based flow cytometric analysis; assay type: functional
In short: (§2)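 After treatment, cells harvested, fixed in ice-cold 70% ethanol at 4 °C, stained 30 min at 37 °C in the dark with 100 µg/mL propidium iodide plus 10 µg/mL RNase A; 10,000 gated cells analysed at 488 nm with debris excluded; apoptosis followed over time; mean ± S.E.M. of three independent experiments run in triplicate.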

K562 [6] = assay: Antiproliferative activity against human K562 cells after 3 days incubation by alamar blue method; assay type: functional; settings: for GI50: K562, 72 h
In short: (§3)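 HL-60 and K562 grown in RPMI 1640, MCF-7 in DMEM, each with 10% FCS, penicillin G and streptomycin. Seeded at 4x10⁴ (HL-60, K562) or 2x10⁴ (MCF-7) cells per well with serial compound dilutions, incubated 3 days at 37 °C. Alamar blue added for 3 h at 37 °C in the dark, fluorescence read at ex 544/em 590 nm. IC50 versus untreated controls by linear regression.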

MCF7 [7] = assay: Induction of apoptosis in human MCF7 cells by propidium iodide staining based flow cytometric analysis; assay type: functional; settings: TDE = time-dependent effect; in short: as §2
MCF7 [8] = assay: Antiproliferative activity against human MCF7 cells after 3 days incubation by alamar blue method; assay type: functional; settings: for GI50: MCF7, 72 h; in short: as §3
HL-60 [9] = assay: Antiproliferative activity against human HL60 cells after 3 days incubation by alamar blue method; assay type: functional; settings: for GI50: HL-60, 72 h; in short: as §3
HL-60 [10] = assay: Induction of apoptosis in human HL60 cells by propidium iodide staining based flow cytometric analysis; assay type: functional; settings: TDE = time-dependent effect; in short: as §2
WIL2-NS = assay: Cytotoxicity against human WIL2-NS cells after 96 hrs by MTT assay; assay type: functional, cell-based
In short: (§4)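 ATCC cell lines, mycoplasma-free by Hoechst staining. Haematological lines in RPMI-1640, solid-tumour and normal fibroblast lines in their own media, all with 10% FCS and antibiotics, at 37 °C in 5% CO₂. Compounds added as serial dilutions from a 100 mM DMSO stock diluted in medium. Viability by MTT after 96 h at 37 °C. Mean ± SD of three independent determinations.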

MRC5 = assay: Cytotoxicity against human MRC5 cells after 96 hrs by MTT assay; assay type: cell-based; settings: MRC5, 96 h; in short: as §4
DU-145 = assay: Cytotoxicity against human DU145 cells after 96 hrs by MTT assay; assay type: functional, cell-based; settings: DU-145, 96 h; in short: as §4
[11] = Cytotoxicity against human SKMES1 cells after 96 hrs by MTT assay; assay type: functional, cell-based; settings: SK-MES-1, 96 h; in short: as §4
MCF7 [12] = assay: Cytotoxicity against human MCF7 cells after 96 hrs by MTT assay; assay type: functional, cell-based; settings: MCF7, 96 h; in short: as §4
[13] = Cytotoxicity against human CRL7065 cells after 96 hrs by MTT assay; assay type: cell-based; settings: CRL-7065, 96 h; in short: as §4
CCRF-SB = assay: Cytotoxicity against human CCRF-SB cells after 96 hrs by MTT assay; assay type: functional, cell-based; in short: as §4
CCRF-CEM [14] = assay: Cytotoxicity against human CCRF-CEM cells after 96 hrs by MTT assay; assay type: functional, cell-based; in short: as §4
HepG2 = assay: Cytotoxicity against human HepG2 cells after 96 hrs by MTT assay; assay type: functional, cell-based; settings: HepG2, 96 h; in short: as §4
SK-MEL-28 = assay: Cytotoxicity against human SK-MEL-28 cells after 96 hrs by MTT assay; assay type: functional, cell-based; settings: SK-MEL-28, 96 h; in short: as §4

SMILES | GI50 (MDA-MB-231) | GI50 (IGROV-1) | GI50 (CCRF-CEM [1]) | GI50 (MDA-MB-435) | GI50 (SK-OV-3) | GI50 (NCI-H522) | GI50 (786-0) | GI50 [2] | GI50 [3] | GI50 (HOP-62) | GI50 (CAKI-1) | GI50 (SF-268) | GI50 (SN12C) | GI50 (PC-3) | GI50 [4] | GI50 (T47D) | GI50 (M14) | GI50 (SR) | further results
CC(=O)/C(=C\c1c(-c2ccccc2)[nH]c2ccccc12)S(=O)(=O)c1ccccc1 | 1.7 µM | 1.5 µM | 1.4 µM | 0.295 µM | 2.9 µM | 1.3 µM | 1.6 µM | 2.4 µM | 1.7 µM | 1.2 µM | 2.4 µM | 3.4 µM | 1.9 µM | 2.5 µM | 2.2 µM | 1.4 µM | 0.521 µM |  | 
N#CC(C#N)=Cc1c(-c2ccccc2)[nH]c2ccccc12 | 1.8 µM | 0.757 µM | 2.4 µM | 0.246 µM | 6 µM | 9.6 µM | 8.6 µM | 1.6 µM | 1.8 µM | 11.3 µM | 6.1 µM | 13.4 µM | 6.8 µM | 3 µM | 0.582 µM | 4.6 µM | 1.9 µM |  | 
N#C/C(=C\c1c(-c2ccccc2)[nH]c2ccccc12)S(=O)(=O)c1ccccc1 | 3.8 µM | 3.3 µM | 2.6 µM | 0.288 µM | 6.8 µM | 4.6 µM | 9.2 µM | 2.4 µM | 1.4 µM | 9.3 µM | 5.5 µM | 4.5 µM | 5.2 µM | 3.4 µM | 0.714 µM | 3.8 µM | 3.8 µM | 17.3 µM | 
COc1ccc(-c2[nH]c3ccccc3c2C=C(C#N)C#N)cc1 | 0.562 µM | 1.4 µM | 0.352 µM | 0.128 µM | 0.445 µM | 0.798 µM | 0.72 µM | 0.336 µM | 0.223 µM | 1.2 µM | 0.679 µM | 0.709 µM | 1.2 µM | 0.547 µM | 0.49 µM | 0.481 µM | 0.295 µM |  | Activity (K562 [5]): 44.4%; Activity (K562 [5]; TDE = time-dependent effect): tde; Activity (K562 [6]): Dose-dependent effect; GI50 (K562 [6]): 4.78 µM; Activity (MCF7 [7]): tde; Activity (MCF7 [8]): Dose-dependent effect; GI50 (MCF7 [8]): > 10 µM; Activity (HL-60 [9]): Dose-dependent effect; GI50 (HL-60 [9]): 1.08 µM; Activity (HL-60 [10]): tde
COc1ccc2[nH]c(-c3ccccc3)c(/C=C(\C#N)S(=O)(=O)c3ccccc3)c2c1 | 7.5 µM | 4.8 µM | 6.5 µM | 1.1 µM | 7.1 µM | 4 µM | 6.1 µM | 2.8 µM | 7.4 µM | 8.3 µM | 4.5 µM | 13.3 µM | 7.8 µM | 8.3 µM |  | 5.2 µM | 3.7 µM | 2.2 µM | EC50 (WIL2-NS): 2.8 µM; EC50 (MRC5): 14 µM; EC50 (DU-145): 10 µM; EC50 [11]: 12 µM; EC50 (MCF7 [12]): 12 µM; EC50 [13]: 11 µM; EC50 (CCRF-SB): 1.9 µM; EC50 (CCRF-CEM [14]): 1.5 µM; EC50 (HepG2): 9.6 µM; EC50 (SK-MEL-28): 10 µM
CC(=O)/C(=C\c1c(-c2ccccc2)[nH]c2ccccc12)S(C)(=O)=O | 5.5 µM | 8.3 µM | 4.7 µM | 0.415 µM | 4.4 µM | 3.6 µM | 3.5 µM | 3.9 µM | 3 µM | 12.1 µM | 5.6 µM | 4.2 µM | 6.9 µM | 4.5 µM | 3 µM | 2.3 µM | 1.6 µM |  | Activity (K562 [5]; TDE = time-dependent effect): tde; Activity (K562 [6]): Dose-dependent effect; GI50 (K562 [6]): 7.71 µM; Activity (MCF7 [7]): tde; Activity (MCF7 [8]): Dose-dependent effect; GI50 (MCF7 [8]): > 10 µM; Activity (HL-60 [9]): Dose-dependent effect; GI50 (HL-60 [9]): 2.57 µM; Activity (HL-60 [10]): tde
CCOC(=O)C(=Cc1c(-c2ccccc2)[nH]c2ccccc12)C(=O)OCC | 5.8 µM | 5.7 µM | 2.6 µM | 3.4 µM | 13.6 µM | 3.4 µM | 12.9 µM | 7.6 µM | 4.9 µM | 5.5 µM | 10.3 µM | 6.8 µM | 5.1 µM | 3.3 µM | 0.219 µM | 2.7 µM | 4.2 µM | 2.1 µM | 
COc1ccc2[nH]c(-c3ccccc3)c(C=C(C#N)C#N)c2c1 | 3.8 µM | 8.4 µM | 3.4 µM | 0.607 µM | 4.8 µM | 4.6 µM | 6.6 µM | 4.2 µM | 2.1 µM | 5.3 µM | 4.1 µM | 8.3 µM | 4.7 µM | 5.4 µM | 2.6 µM | 2.3 µM | 2.3 µM | 0.865 µM | 
COC(=O)/C(=C\c1c(-c2ccccc2)[nH]c2ccccc12)S(C)(=O)=O | 2.4 µM | 1.7 µM | 7.6 µM | 0.671 µM | 12.1 µM | 3.1 µM | 7.5 µM | 3.1 µM | 4.4 µM | 10.7 µM | 1.8 µM | 4.3 µM | 3.1 µM | 4.2 µM | 6.2 µM | 2.8 µM | 3.3 µM | 8.1 µM | 
COc1ccc(-c2[nH]c3ccc(OC)cc3c2/C=C(\C#N)S(=O)(=O)c2ccccc2)cc1 | 1.4 µM | 10.6 µM | 1.3 µM | 0.276 µM | 0.901 µM | 1.7 µM | 2.1 µM | 0.76 µM | 0.396 µM | 3.1 µM | 4.2 µM | 1.6 µM | 2.3 µM | 0.534 µM | 1.3 µM | 0.905 µM | 0.5 µM | 0.305 µM | EC50 (WIL2-NS): 0.5 µM; EC50 (MRC5): 22 µM; EC50 (DU-145): 3 µM; EC50 [11]: > 100 µM; EC50 (MCF7 [12]): 40 µM; EC50 [13]: > 100 µM; EC50 (CCRF-SB): 0.3 µM; EC50 (CCRF-CEM [14]): 0.3 µM; EC50 (HepG2): 6.4 µM; EC50 (SK-MEL-28): > 100 µM
